Tests used:
Trypanosoma brucei = experiment: Antitrypanosomal activity against blood stream form of Trypanosoma brucei 221a variant assessed as parasite growth inhibition measured after 48 hrs by resazurin dye based fluorescence analysis; format: functional, organism-based; details: for EC50: 48 h; for EC90: time 48 hrs
Summary of the method: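 Bloodstream-form T. b. brucei 221a (MiTat1.2a) in modified Iscove's medium at 37 °C, started at 2.5×10^4 mL^-1 with a concentration range. After 48 h, resazurin was added for a further 16 h. Fluorescence read at ex 545/em 590 nm. EC50 and EC90 taken from three independent replicates.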

[1] = Cytotoxicity against rat L6 cells assessed as cell growth inhibition incubated for 6 days by resazurin dye based assay; format: toxicity
Summary of the method: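 Rat L6 myoblasts seeded at 1×10⁴ mL⁻¹ in RPMI-1640 with a range of compound concentrations, 6 days at 37 °C; resazurin added, 6 h further, fluorescence ex 545/em 590 nm.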

[2] = Selectivity index, ratio of EC50 for cytotoxicity against rat L6 cells to EC50 for antitrypanosomal activity against bloodstream form of Trypanosoma brucei brucei 221a variant; format: toxicity, cell-based; details: read-out: Ratio EC50
Summary of the method: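 L6 rat myoblasts seeded at 1×10^4 mL^-1 in RPMI-1640 with a compound concentration range for 6 days at 37 °C. Resazurin added for 6 h, then fluorescence read.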

[3] = Apparent permeability across apical to basolateral side in MDCK-MDR1 cells at 10 uM measured for 60 mins by LC-MS/MS analysis; format: ADME, cell-based, Canis lupus familiaris; details: dog
Summary of the method: (§1)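 MDCKII-hMDR1 monolayers on inserts, compound 10 μM (1% DMSO) in duplicate, 60 min at 37 °C, bidirectional, with and without elacridar 2 μM. Amprenavir as P-gp control, Lucifer yellow for monolayer integrity; compound quantified by LC–MS/MS.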

[4] = Apparent permeability across basolateral to apical side in MDCK-MDR1 cells at 10 uM measured for 60 mins by LC-MS/MS analysis; format: ADME, cell-based, Canis lupus familiaris; details: dog, MDCK-MDR1; summary of the method: as §1
[5] = Efflux ratio of apparent permeability across basolateral to apical side over apical to basolateral side in MDCK-MDR1 cells at 10 uM measured for 60 mins by LC-MS/MS analysis; format: ADME, cell-based, Canis lupus familiaris; details: dog, mdck-mdr1, 1 h
Summary of the method: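 MDCKII cells overexpressing human MDR1 (P-glycoprotein) grown as monolayers on inserts; bidirectional transport (apical-to-basolateral and basolateral-to-apical) of 10 μM compound (1% DMSO) at 37 °C for 60 min, in duplicate, with and without P-gp inhibitor elacridar (2 μM). Monolayer integrity checked with Lucifer yellow; amprenavir as P-gp control. Compound quantified by LC–MS/MS; efflux ratio = BA Papp/AB Papp.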

[6] = Metabolic stability in mouse liver microsomes assessed as half life at 1 uM measured upto 60 mins in presence of NADPH by LC-MS/MS analysis; format: ADME, Microsome; details: 1 h

c1cc2nc(CCCCCCc3nc4ccc(C5=NCCCN5)cc4s3)sc2cc1C1=NCCCN1
EC50 (Trypanosoma brucei): 28 nM
EC90 (Trypanosoma brucei): 56 nM
EC50 at 6 days [1]: > 130000 nM
selectivity ratio [2]: > 4600

CSc1ccc(OCc2ncc([N+](=O)[O-])n2C)cc1 [FEXINIDAZOLE]
EC50 (Trypanosoma brucei): 2400 nM
EC90 (Trypanosoma brucei): 4510 nM

c1cc2nc(CCc3nc4ccc(C5=NCCCN5)cc4s3)sc2cc1C1=NCCCN1
EC50 (Trypanosoma brucei): 2380 nM
EC90 (Trypanosoma brucei): 3480 nM
EC50 at 6 days [1]: > 140000 nM
selectivity ratio [2]: > 59

c1cc2nc(C3CCC(c4nc5ccc(C6=NCCN6)cc5s4)CC3)sc2cc1C1=NCCN1 (stereo not drawn)
EC50 (Trypanosoma brucei): 240 nM
EC90 (Trypanosoma brucei): 490 nM
EC50 at 6 days [1]: 4150 nM
selectivity ratio [2]: 17

c1cc2nc(CCCc3nc4ccc(C5=NCCN5)cc4s3)sc2cc1C1=NCCN1
EC50 (Trypanosoma brucei): 5390 nM
EC90 (Trypanosoma brucei): 9010 nM
EC50 at 6 days [1]: > 150000 nM
selectivity ratio [2]: > 28

CC(C)CN(C[C@@H](O)[C@H](Cc1ccccc1)NC(=O)O[C@H]1CCOC1)S(=O)(=O)c1ccc(N)cc1 [AMPRENAVIR]
Papp A→B at 1 h, 10 µM [3]: 0.5 ×10⁻⁶ cm/s

O=C(O)Cc1ccccc1Nc1c(Cl)cccc1Cl [DICLOFENAC]
Papp A→B at 1 h, 10 µM [3]: 47.3 ×10⁻⁶ cm/s
Papp B→A at 1 h, 10 µM [4]: 31.2 ×10⁻⁶ cm/s
Ratio [5]: 0.7

N=C(N)c1ccc2nc(CCCCCc3nc4ccc(C(=N)N)cc4s3)sc2c1
EC50 (Trypanosoma brucei): 98 nM
EC90 (Trypanosoma brucei): 145 nM
EC50 at 6 days [1]: 114000 nM
selectivity ratio [2]: 1200

C(=C\c1nc2ccc(C3=NCCCN3)cc2s1)/c1nc2ccc(C3=NCCCN3)cc2s1
EC50 (Trypanosoma brucei): 100 nM
EC90 (Trypanosoma brucei): 160 nM
EC50 at 6 days [1]: 51800 nM
selectivity ratio [2]: 520

c1cc2nc(CCc3nc4ccc(C5=NCCN5)cc4s3)sc2cc1C1=NCCN1
EC50 (Trypanosoma brucei): 3640 nM
EC90 (Trypanosoma brucei): 7820 nM
EC50 at 6 days [1]: 80600 nM
selectivity ratio [2]: 22

N=C(N)c1ccc2nc(/C=C/c3nc4ccc(C(=N)N)cc4s3)sc2c1
EC50 (Trypanosoma brucei): 12 nM
EC90 (Trypanosoma brucei): 22 nM
EC50 at 6 days [1]: 2480 nM
selectivity ratio [2]: 210

N=C(N)c1ccc2nc(CCCCCCCc3nc4ccc(C(=N)N)cc4s3)sc2c1
EC50 (Trypanosoma brucei): 740 nM
EC90 (Trypanosoma brucei): 1390 nM
EC50 at 6 days [1]: 13900 nM
selectivity ratio [2]: 18

C(=C\c1nc2ccc(C3=NCCN3)cc2s1)/c1nc2ccc(C3=NCCN3)cc2s1
EC50 (Trypanosoma brucei): 190 nM
EC90 (Trypanosoma brucei): 680 nM
EC50 at 6 days [1]: 4100 nM
selectivity ratio [2]: 22

N=C(N)c1ccc2nc(CCCc3nc4ccc(C(=N)N)cc4s3)sc2c1
EC50 (Trypanosoma brucei): 340 nM
EC90 (Trypanosoma brucei): 750 nM
EC50 at 6 days [1]: > 160000 nM
selectivity ratio [2]: > 470

Cn1c(=O)c2c(ncn2C)n(C)c1=O [CAFFEINE]
t1/2 [6]: > 60 min

N=C(N)c1ccc2nc(CCCCc3nc4ccc(C(=N)N)cc4s3)sc2c1
EC50 (Trypanosoma brucei): 63 nM
EC90 (Trypanosoma brucei): 131 nM
EC50 at 6 days [1]: 134000 nM
selectivity ratio [2]: 2100

c1cc2nc(CCCCc3nc4ccc(C5=NCCN5)cc4s3)sc2cc1C1=NCCN1
EC50 (Trypanosoma brucei): 1140 nM
EC90 (Trypanosoma brucei): 1870 nM
EC50 at 6 days [1]: 93000 nM
selectivity ratio [2]: 82

C[C@]12CC[C@H]3[C@@H](CCC4=CC(=O)CC[C@@]43C)[C@@H]1CC[C@@H]2O [TESTOSTERONE]
t1/2 [6]: 6.7 min

N=C(N)c1ccc2nc(CCCCCCc3nc4ccc(C(=N)N)cc4s3)sc2c1
EC50 (Trypanosoma brucei): 890 nM
EC90 (Trypanosoma brucei): 1520 nM
EC50 at 6 days [1]: 42500 nM
selectivity ratio [2]: 48

c1cc2nc(CCCCc3nc4ccc(C5=NCCCN5)cc4s3)sc2cc1C1=NCCCN1
EC50 (Trypanosoma brucei): 190 nM
EC90 (Trypanosoma brucei): 310 nM
EC50 at 6 days [1]: > 130000 nM
selectivity ratio [2]: > 680

N=C(N)c1ccc2nc(CCc3nc4ccc(C(=N)N)cc4s3)sc2c1
EC50 (Trypanosoma brucei): 250 nM
EC90 (Trypanosoma brucei): 400 nM
EC50 at 6 days [1]: > 170000 nM
selectivity ratio [2]: > 680

c1cc2nc(C3CCC(c4nc5ccc(C6=NCCCN6)cc5s4)CC3)sc2cc1C1=NCCCN1 (stereo not drawn)
EC50 (Trypanosoma brucei): 21 nM
EC90 (Trypanosoma brucei): 31 nM
EC50 at 6 days [1]: > 130000 nM
selectivity ratio [2]: > 6200

c1cc2nc(CCCCCc3nc4ccc(C5=NCCN5)cc4s3)sc2cc1C1=NCCN1
EC50 (Trypanosoma brucei): 1560 nM
EC90 (Trypanosoma brucei): 2110 nM
EC50 at 6 days [1]: 93500 nM
selectivity ratio [2]: 60

c1cc2nc(CCCCCCCc3nc4ccc(C5=NCCN5)cc4s3)sc2cc1C1=NCCN1
EC50 (Trypanosoma brucei): 1490 nM
EC90 (Trypanosoma brucei): 2520 nM
EC50 at 6 days [1]: 6850 nM
selectivity ratio [2]: 4.6

c1cc2nc(CCCCCCc3nc4ccc(C5=NCCN5)cc4s3)sc2cc1C1=NCCN1
EC50 (Trypanosoma brucei): 820 nM
EC90 (Trypanosoma brucei): 1880 nM
EC50 at 6 days [1]: 10900 nM
selectivity ratio [2]: 13

Reference: ChEMBL document CHEMBL5365494, “Bis-6-amidino-benzothiazole Derivative that Cures Experimental Stage 1 African Trypanosomiasis with a Single Dose” (J Med Chem, 2023)
